PKA-R1A act – activators of PKA-R1A complex; 340,000 compounds, 0.083% hits; PKA-R1A dissociation, Cy5-IP20 fluorescence polarization; scaled: DMSO 0%, 113 µM cGMP 100%; AID 504707; activation, % at 11.4 µM;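 active = percent activation above the mean of all tested compounds plus 3 SD, cut at about 19% in these data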;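 note: higher means more PKAc released from R1A so a rise in polarization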
Neddylation inh – blocks human cullin neddylation. inhibition, % at 25 µM. P61081+Q13564. TR-FRET cullin neddylation, biochemical. AID 651699. 360,000 compounds, 0.58% hits; in the data active = inhibition above about 36%
Target sequence (P61081 whole entry, looked up): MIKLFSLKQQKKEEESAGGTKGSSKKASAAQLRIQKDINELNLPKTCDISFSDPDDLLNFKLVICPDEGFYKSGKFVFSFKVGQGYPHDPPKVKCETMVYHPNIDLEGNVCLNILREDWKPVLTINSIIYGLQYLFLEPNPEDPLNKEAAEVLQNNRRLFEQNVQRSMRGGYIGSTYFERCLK
Target sequence (Q13564 whole entry, looked up): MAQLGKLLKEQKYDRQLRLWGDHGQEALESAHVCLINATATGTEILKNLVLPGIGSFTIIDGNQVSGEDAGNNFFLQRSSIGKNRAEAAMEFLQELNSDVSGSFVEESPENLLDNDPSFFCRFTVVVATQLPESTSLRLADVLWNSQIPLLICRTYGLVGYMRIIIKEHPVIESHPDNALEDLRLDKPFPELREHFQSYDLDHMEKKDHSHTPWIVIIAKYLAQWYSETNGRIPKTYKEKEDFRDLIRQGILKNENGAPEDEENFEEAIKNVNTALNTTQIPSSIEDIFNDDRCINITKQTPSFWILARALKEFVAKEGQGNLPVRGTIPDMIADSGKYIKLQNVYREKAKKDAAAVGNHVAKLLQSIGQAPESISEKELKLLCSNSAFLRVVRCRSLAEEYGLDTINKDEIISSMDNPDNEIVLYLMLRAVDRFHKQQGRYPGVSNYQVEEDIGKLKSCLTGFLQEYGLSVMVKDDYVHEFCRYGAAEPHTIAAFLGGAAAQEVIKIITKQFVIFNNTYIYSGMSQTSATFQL
DDE Tn7 FP inh – DD(E)-Tn7 binding inhibition, primary FP screen; P02675; FP displacement of FITC-Tn7 peptide from fibrin DD(E); 0% = median of compound wells per plate; inhibition, % at 8.3 µM; 370,000 compounds, 0.13% hits;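 active = inhibition above the mean of compounds falling within the control limits plus 3 SD of them, cut at about 14% in these data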;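 note: 0% = plate median of compound wells and 100% = 10 µM Aha-Tn7 peptide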
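system = human fibrin DD(E) protein | quantity = DD(E) 2 µM final | medium = Tris/NaCl/CaCl2 buffer, pH 7.8 | also added = labelled Tn7 tracer, 0.1 µM | compound dosing = single point at 8.3 µM | timing = compound with protein 10 min, then 3 h after probe, room temperature | signal = FP measurement | benchmarks = Aha-Tn7 high control | repeats = one replicate per compound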
Tn6 DDE FP – inhibitors of Tn6 peptide binding to human fibrin DD(E). 370,000 compounds, 0.21% hits. AID 720509. P02675. inhibition, % at 8.3 µM. Fibrin DD(E) TRITC-Tn6 fluorescence polarization displacement;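 active = inhibition above a per-campaign cutoff: mean of compounds within control limits plus 3 SD, cut at about 15% in these data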;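 note: 0% = median of all compound wells on the plate and 100% = blocking peptide control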
PKA-R2B activ – PKA-R2B complex activation | P22694+P31323 | PKA-R2B holoenzyme dissociation, Cy5-IP20 fluorescence polarization; R2B truncated from residue 108, S112A mutant; 0% DMSO only, 100% 113 µM cGMP | activation, % at 11.4 µM | 340,000 compounds, 0.079% hits | AID 504700;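 active = activation above a cutoff set at the mean over all compounds plus 3 SD, cut at about 18% in these data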;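 note: higher means more holoenzyme dissociation and a rise in polarization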
* marks the source's active call; other numbers are inactive results; i = inactive; . = no result given. An excerpt weighted towards active compounds, which were near 1% of everything screened.

SMILES	PKA-R1A act	Neddylation inh	DDE Tn7 FP inh	Tn6 DDE FP	PKA-R2B activ
O=C(NCCc1ccccc1)C1CCCN(S(=O)(=O)c2cccc3nonc23)C1 (stereo unspecified)	-8	-18	14*	6	7
Cc1cc(Nc2ccc(Cl)c(C(F)(F)F)c2)cc(=O)n1-c1ccc(Cl)c(C(F)(F)F)c1	.	.	-2	-2	.
CCc1c(C)nc2c(-c3ccccc3)c[nH]n2c1=O	-1	43*	2	-2	2
Cc1ccccc1NC(=O)/C=C/c1ccc([N+](=O)[O-])s1	2	44*	.	.	2
CCc1cc(=O)oc2cc(OS(C)(=O)=O)ccc12	5	42*	1	-9	-14
CC(=O)Oc1c(-c2ccco2)oc2ccccc2c1=O	-7	46*	-1	0	-5
CCN(CC)S(=O)(=O)c1ccc(O)c(NC(=O)c2cc(-c3cc(OC)c(OC)c(OC)c3)nc3ccccc23)c1	-7	38*	.	.	-10
COc1cc(-c2nnc(SCC(=O)N3C(C)CCCC3C)o2)cc(OC)c1OC (stereo unspecified)	.	.	1	-4	.
O=C(O)c1ccc(-n2cccc2/C=N\NC(=O)c2cc3cc(Br)ccc3o2)cc1	3	47*	-3	-11	-2
Cc1cc2nc(-c3ccc(SCC(=O)Nc4ccc(S(=O)(=O)NC5CC5)cc4)nc3)[nH]c2cc1C	-11	5	-6	29*	9
CCOC(=O)C1=C(C)NC(C)=C(C(=O)OCC)C1C	7	47*	-4	8	1
O=C(NCCc1ccc(Cl)cc1)c1ccc2c(c1)ncn2C1CCCCC1	.	.	6	-1	.
O=[N+]([O-])c1cc([N+](=O)[O-])c2nonc2c1Nc1ccc(O)cc1	0	-56	-3	18*	-2
COc1ccc([C@@]23CCN=C2c2[nH]c4ccccc4c2CCN3)c(N)c1	.	.	0	3	.
C[C@H]1COc2cccc(N3CCCC3)c2S(=O)(=O)N1	.	.	0	2	.
C=CCN1[C@H](C)[C@H](c2ccccc2)Oc2cc(Br)ccc2S1(=O)=O	.	.	-9	-5	.
CCOP(=O)(OCC)c1ccc2c(c1)C(=O)c1ccccc1-2	.	.	3	0	.
O=P(O)(O)c1cc(-c2ccccc2)oc1-c1ccccc1	-11	46*	-5	-8	-4
O=C(Nc1ccc(N2C(=O)CC(c3ccccc3)C2=O)c(Cl)c1)c1ccccn1 (stereo unspecified)	.	.	-3	1	.
Cc1cc(N)c2cc(NC(=O)/C=C/c3ccccc3Cl)ccc2n1	-14	42*	.	.	9
CCC(=Nc1ccc(N)cc1)C1=C(O)C(C(=O)OC)C(C)(C)CC1=O (stereo unspecified)	4	-27	7	125*	-12
CC(=O)Nc1ccc(C2NC(=O)CCC2[N+](=O)[O-])cc1 (stereo unspecified)	8	-8	2	3	0
O=C(C(=O)N1CCN(C(=O)c2ccccc2C(F)(F)F)CC1)c1cccc(C(F)(F)F)c1	.	.	0	-2	.
COc1cc(C(=O)Nc2sc3c(c2C(=O)O)CCC3)cc(OC)c1OC	8	41*	0	5	-2
CN1C2=N[C@@H](c3ccc4ccccc4c3)CC(=O)N2/C(=C\c2ccccc2)[C@H]1c1ccccc1	.	.	-2	-1	.
SMILES	PKA-R1A act	Neddylation inh	DDE Tn7 FP inh	Tn6 DDE FP	PKA-R2B activ
Nc1nccnc1C(=O)OCC(=O)NCCc1ccc(S(N)(=O)=O)cc1	-7	63*	-4	-1	-3
CCOC(=O)c1cnc2cc3c(cn2c1=O)CCCC3	-6	40*	-1	4	0
Nc1cc(S(=O)(=O)O)cc2ccc(S(=O)(=O)O)cc12	0	44*	-2	-3	-2
O=C(O[C@@H]1OC2COC(=O)c3cc(O)c(O)c(O)c3-c3c(cc(O)c(O)c3O)C(=O)O[C@@H]([C@H]1O)[C@@H]2O)c1cc(O)c(O)c(O)c1	-7	38*	.	.	3
Oc1c(Br)cc(Br)cc1C=Nc1cccc2ncccc12	-12	55*	2	1	-6
C[C@@H]1CN([C@H](C)CO)C(=O)c2cc(NS(=O)(=O)c3ccccc3)ccc2O[C@@H](C)CCCCO[C@@H]1CN(C)Cc1ccc(Cl)c(Cl)c1	.	.	0	0	.
COCCNC(=O)c1ccc2c3n(nc2c1)-c1ccc(C)cc1CO3	-12	52*	-2	4	5
CCC1=NN2C(=N)/C(=C/c3cc(C)n(Cc4ccccc4)c3C)C(=O)N=C2S1	-3	17	0	-7	-2
O=C(Nc1cccc(-c2cn3ccccc3n2)c1)c1cccc(Cl)c1	-12	41*	-2	-1	-4
CCOC(=O)CC[C@H]1CC[C@]2(CCCN(C(=O)c3ccc4ccccc4n3)C2)O1	.	.	-10	0	.
Cc1ccc(C(=O)Nc2sc3c(c2C(=O)O)CCC(C)C3)o1 (stereo unspecified)	-6	53*	4	-8	-4
COc1ccccc1CCn1cnc2c3cc(C)ccc3n(C)c2c1=O	3	43*	-2	-4	6
c1ccc(-c2nc3ccccc3[nH]2)cc1	-2	16	-4	7	-6
CNC(=S)NNc1nc(N2CCOCC2)nc(N2CCOCC2)n1	-6	10	1	-6	-6
CCc1cc(=O)oc2cc(OCC=C(C)C)ccc12	8	33	0	3	-5
CCN1CCN(Cc2ccc(NC(=O)c3cc(NC(=O)C(=O)c4c[nH]c5ccccc45)cc(OC)c3)cc2C(F)(F)F)CC1	-23	4	4	44*	-6
c1cnc(SCC2CCCCC2)c(-c2nc3ccccc3[nH]2)c1	.	.	-2	-3	.
COC(=O)C1=C(C)NC2=C(C(=O)CCC2)C1c1ccc(-c2ccsc2C(=O)OC)o1 (stereo unspecified)	-1	38*	10	2	-1
COC1=C[C@H](C(=O)NCc2ccccn2)[C@H](C)[C@@H](c2ccccc2)CC1=O	.	.	6	7	.
Cc1cc2nc3ccc(=[N+](C)C)cc-3sc2cc1N	-378	-148	.	.	-342
COc1ccc2c3c([nH]c2c1)C1=NCC[C@]12c1ccccc1N=CN2CC3	.	.	5	2	.
Cn1c2ccccc2c2cc(/C=N/NC(=O)c3cc(O)ccc3O)ccc21	-12	52*	5	-16	-12
COCCn1nnnc1CN(CCc1ccccc1)Cc1cc2cc(OC)ccc2[nH]c1=O	-12	.	-1	-5	2
O=C(C1COc2ccccc2O1)N1CCN(c2ccc(C(F)(F)F)cn2)CC1 (stereo unspecified)	-2	15	-3	2	-9
Cc1oc2ccc(OCc3cccc(Cl)c3)cc2c1C(=O)O	0	0	1	-2	1
O=C(N[C@H](C(=O)N1CCC[C@H]1C(=O)NCCc1ccccc1Cl)C1CCCCC1)c1ccc(Cl)c(Cl)c1	.	.	1	-6	.

Screens: PubChem, several laboratories
